Assay results from ChEMBL document CHEMBL4270548, “Discovery of a potent glucokinase activator with a favorable liver and pancreas distribution pattern for the treatment of type 2 diabetes mellitus” (Eur J Med Chem, 2018).

Assays:
[1] = Tmax in ICR mouse at 10 mg/kg, po administered as single dose by LC/MS/MS analysis; format: ADME, organism-based; conditions: in vivo
Method in brief: (§1)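 Male ICR mice (8 weeks) fasted overnight and fed 7 h post-dose. Dosing was either a single IV dose of 2 mg/kg in saline or a single oral dose of 10 mg/kg in 0.5 w/v% MC. Orbital plexus blood was taken under anesthesia at serial times to 24 h. Plasma was extracted with acetonitrile/methanol plus internal standard and quantified by LC/MS/MS.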

[2] = AUC (0 to 1.5 hrs) in C57BL/6J mouse liver at 10 mg/kg, po administered as single dose by LC/MS/MS analysis; format: ADME, organism-based; parameters: time < 1.5 hr, dose 10 mg/kg, route oral; conditions: in vivo
[3] = Terminal half life in ICR mouse at 10 mg/kg, po administered as single dose by LC/MS/MS analysis; format: ADME, organism-based; conditions: in vivo, read-out: beta t1/2 (converted); method in brief: as §1
Mus musculus [4] = test: Toxicity in C57BL/6J mouse assessed as hypoglycemia at <100 mg/kg, po measured up to 300 mins by glucometric method; format: organism-based; conditions: in vivo, 5 h
Method in brief: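 Male C57BL/6J mice (8 weeks) fasted 2 h and dosed orally at time 0 (n = 8/group). Tail vein glucose measured by glucometer at 0, 60, 120, 180, 240 and 300 min. Hypoglycemia defined as plasma glucose < 60 mg/dL. Mean ± SEM, Dunnett's test.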

[5] = AUC (0 to 1.5 hrs) in C57BL/6J mouse pancreas at 100 mg/kg, po administered as single dose by LC/MS/MS analysis; format: ADME, organism-based; parameters: time < 1.5 hr, dose 100 mg/kg, route oral; conditions: in vivo
Method in brief: (§2)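 Overnight-fasted male C57BL/6J mice (8 weeks) given a single oral dose (10, 30 or 100 mg/kg) in 0.1 w/v% Tween80 / 0.5 w/v% MC. Plasma taken via postcaval vein, liver and pancreas dissected and homogenized at 0.5, 1 and 1.5 h. LC/MS/MS with internal standard after acetonitrile/methanol extraction. AUC0-1.5h by trapezoidal rule, mean ± SD (n = 3). Kp = AUCtissue/AUCplasma. L/P = AUCliver/AUCpancreas.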

[6] = AUC (0 to 1.5 hrs) in C57BL/6J mouse liver at 30 mg/kg, po administered as single dose by LC/MS/MS analysis; format: ADME, organism-based; parameters: dose 30 mg/kg, time < 1.5 hr, route oral; conditions: in vivo
[7] = Ratio of AUC (0 to 1.5 hrs) in C57BL/6J mouse pancreas to plasma at 10 mg/kg, po administered as single dose by LC/MS/MS analysis; format: ADME, organism-based; conditions: pancreas and plasma, read-out: Ratio AUC
[8] = AUC (0 to infinity) in ICR mouse at 10 mg/kg, po administered as single dose by LC/MS/MS analysis; format: ADME, organism-based; parameters: dose 10 mg/kg, route oral, time infinity; conditions: in vivo; method in brief: as §1
[9] = Cytotoxicity against CHOK1 cells assessed as reduction in cell viability after 24 hrs by WST1 assay; format: cell-based, Cricetulus griseus; conditions: chinese hamster, CHO-K1 cells
Method in brief: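 CHO-K1 cells plated at 6000/well in Ham's F12K with 2% FBS and 1 mM L-glutamine plus antibiotics, incubated overnight at 37 °C, 5% CO2. Exposed 24 h to compound at 1–100 µM final, with 1% DMSO vehicle and benzbromarone positive control. Viability read by WST-1.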

Mus musculus [10] = test: Toxicity in ob/ob mouse assessed as effect on hepatic tryglyceride level at 10 to 30 mg/kg, po bid administered for 28 days measured up to post last dose; format: organism-based; conditions: in vivo, 672 h
Method in brief: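 Male ob/ob mice (9 weeks) dosed orally twice daily for 4 weeks, vehicle 0.5% MC. Plasma glucose measured by portable glucometer at 2 and 4 weeks. Liver TG assessed at the end of treatment. Mean ± SEM (n = 10), Dunnett's test versus vehicle.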

[11] = Oral bioavailability in ICR mouse at 10 mg/kg administered as single dose by LC/MS/MS analysis; format: ADME, organism-based; conditions: in vivo; method in brief: as §1
[12] = Ratio of AUC (0 to 1.5 hrs) in C57BL/6J mouse liver to pancreas at 10 mg/kg, po administered as single dose by LC/MS/MS analysis; format: ADME, organism-based; conditions: in vivo
[13] = Cmax in ICR mouse at 10 mg/kg, po administered as single dose by LC/MS/MS analysis; format: ADME, organism-based; parameters: dose 10 mg/kg, route oral; conditions: in vivo; method in brief: as §1
[14] = AUC (0 to 1.5 hrs) in C57BL/6J mouse pancreas at 10 mg/kg, po administered as single dose by LC/MS/MS analysis; format: ADME, organism-based; parameters: dose 10 mg/kg, time < 1.5 hr, route oral; conditions: in vivo
[15] = Cytotoxicity against rat primary hepatocytes assessed as reduction in cell viability after 24 hrs by AlamarBlue assay; format: cell-based, Hepatocyte
Method in brief: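 Hepatocytes isolated from male SD rats (7 weeks) by two-step collagenase perfusion. Seeded at 2–3×10^4/well on collagen in modified WE medium with 10% FBS, dexamethasone and insulin, switched to serum-free medium at 4 h. At 20–24 h exposed 24 h to 1–100 µM final, 1% DMSO vehicle. Viability read by alamarBlue.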

[16] = AUC (0 to 1.5 hrs) in C57BL/6J mouse liver at 100 mg/kg, po administered as single dose by LC/MS/MS analysis; format: ADME, organism-based; parameters: time < 1.5 hr, dose 100 mg/kg, route oral; conditions: in vivo; method in brief: as §2
[17] = Primary phase half life in ICR mouse at 2 mg/kg, iv administered as single dose by LC/MS/MS analysis; format: ADME, organism-based; conditions: in vivo, read-out: alphat1/2 (converted); method in brief: as §1
[18] = biological target: Voltage-gated inwardly rectifying potassium channel KCNH2 (Homo sapiens, UniProt Q12809); test: Inhibition of human ERG expressed in HEK293 cells at -80 holding potential by whole patch clamp assay; format: cell-based
Method in brief: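 Whole-cell patch clamp on HEK293 stably expressing hERG, perfused at 26.0 ± 2.0 °C. Holding potential −80 mV. Steps to −40 to +20 mV for 1.5 s, then −50 mV for 1.5 s, repeated every 15 s. Concentrations 3–300 µM, 0.1% DMSO vehicle, E-4031 positive control.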

[19] = Ratio of AUC (0 to 1.5 hrs) in C57BL/6J mouse liver to plasma at 100 mg/kg, po administered as single dose by LC/MS/MS analysis; format: ADME, organism-based; conditions: liver and plasma, read-out: Ratio AUC; method in brief: as §2
[20] = Ratio of AUC (0 to 1.5 hrs) in C57BL/6J mouse pancreas to plasma at 100 mg/kg, po administered as single dose by LC/MS/MS analysis; format: ADME, organism-based; conditions: pancreas and plasma, read-out: Ratio AUC; method in brief: as §2
[21] = Ratio of AUC (0 to 1.5 hrs) in C57BL/6J mouse liver to pancreas at 30 mg/kg, po administered as single dose by LC/MS/MS analysis; format: ADME, organism-based; conditions: in vivo
[22] = Volume of distribution at steady state in ICR mouse at 2 mg/kg, iv administered as single dose by LC/MS/MS analysis; format: ADME, organism-based; conditions: in vivo, read-out: Vdss; method in brief: as §1
[23] = Ratio of AUC (0 to 1.5 hrs) in C57BL/6J mouse liver to pancreas at 100 mg/kg, po administered as single dose by LC/MS/MS analysis; format: ADME, organism-based; conditions: in vivo; method in brief: as §2
[24] = Clearance in ICR mouse plasma at 2 mg/kg, iv administered as single dose by LC/MS/MS analysis; format: ADME, organism-based; method in brief: as §1
[25] = AUC (0 to 1.5 hrs) in C57BL/6J mouse plasma at 10 mg/kg, po administered as single dose by LC/MS/MS analysis; format: ADME, organism-based; parameters: time < 1.5 hr, dose 10 mg/kg, route oral
[26] = Terminal half life in ICR mouse at 2 mg/kg, iv administered as single dose by LC/MS/MS analysis; format: ADME, organism-based; conditions: in vivo, read-out: beta t1/2 (converted); method in brief: as §1
[27] = Ratio of AUC (0 to 1.5 hrs) in C57BL/6J mouse pancreas to plasma at 30 mg/kg, po administered as single dose by LC/MS/MS analysis; format: ADME, organism-based; conditions: pancreas and plasma, read-out: Ratio AUC
[28] = AUC (0 to infinity) in ICR mouse at 2 mg/kg, iv administered as single dose by LC/MS/MS analysis; format: ADME, organism-based; parameters: dose 2 mg/kg, route intravenous, time infinity; conditions: in vivo; method in brief: as §1
[29] = AUC (0 to 1.5 hrs) in C57BL/6J mouse plasma at 100 mg/kg, po administered as single dose by LC/MS/MS analysis; format: ADME, organism-based; parameters: time < 1.5 hr, dose 100 mg/kg, route oral; method in brief: as §2
[30] = Ratio of AUC (0 to 1.5 hrs) in C57BL/6J mouse liver to plasma at 10 mg/kg, po administered as single dose by LC/MS/MS analysis; format: ADME, organism-based; conditions: liver and plasma, read-out: Ratio AUC
[31] = Ratio of AUC (0 to 1.5 hrs) in C57BL/6J mouse liver to plasma at 30 mg/kg, po administered as single dose by LC/MS/MS analysis; format: ADME, organism-based; conditions: liver and plasma, read-out: Ratio AUC
[32] = AUC (0 to 1.5 hrs) in C57BL/6J mouse pancreas at 30 mg/kg, po administered as single dose by LC/MS/MS analysis; format: ADME, organism-based; parameters: time < 1.5 hr, dose 30 mg/kg, route oral; conditions: in vivo
[33] = AUC (0 to 1.5 hrs) in C57BL/6J mouse plasma at 30 mg/kg, po administered as single dose by LC/MS/MS analysis; format: ADME, organism-based; parameters: dose 30 mg/kg, time < 1.5 hr, route oral

Chain of Voltage-gated inwardly rectifying potassium channel KCNH2 (Q12809 whole entry, the tested form may be a part): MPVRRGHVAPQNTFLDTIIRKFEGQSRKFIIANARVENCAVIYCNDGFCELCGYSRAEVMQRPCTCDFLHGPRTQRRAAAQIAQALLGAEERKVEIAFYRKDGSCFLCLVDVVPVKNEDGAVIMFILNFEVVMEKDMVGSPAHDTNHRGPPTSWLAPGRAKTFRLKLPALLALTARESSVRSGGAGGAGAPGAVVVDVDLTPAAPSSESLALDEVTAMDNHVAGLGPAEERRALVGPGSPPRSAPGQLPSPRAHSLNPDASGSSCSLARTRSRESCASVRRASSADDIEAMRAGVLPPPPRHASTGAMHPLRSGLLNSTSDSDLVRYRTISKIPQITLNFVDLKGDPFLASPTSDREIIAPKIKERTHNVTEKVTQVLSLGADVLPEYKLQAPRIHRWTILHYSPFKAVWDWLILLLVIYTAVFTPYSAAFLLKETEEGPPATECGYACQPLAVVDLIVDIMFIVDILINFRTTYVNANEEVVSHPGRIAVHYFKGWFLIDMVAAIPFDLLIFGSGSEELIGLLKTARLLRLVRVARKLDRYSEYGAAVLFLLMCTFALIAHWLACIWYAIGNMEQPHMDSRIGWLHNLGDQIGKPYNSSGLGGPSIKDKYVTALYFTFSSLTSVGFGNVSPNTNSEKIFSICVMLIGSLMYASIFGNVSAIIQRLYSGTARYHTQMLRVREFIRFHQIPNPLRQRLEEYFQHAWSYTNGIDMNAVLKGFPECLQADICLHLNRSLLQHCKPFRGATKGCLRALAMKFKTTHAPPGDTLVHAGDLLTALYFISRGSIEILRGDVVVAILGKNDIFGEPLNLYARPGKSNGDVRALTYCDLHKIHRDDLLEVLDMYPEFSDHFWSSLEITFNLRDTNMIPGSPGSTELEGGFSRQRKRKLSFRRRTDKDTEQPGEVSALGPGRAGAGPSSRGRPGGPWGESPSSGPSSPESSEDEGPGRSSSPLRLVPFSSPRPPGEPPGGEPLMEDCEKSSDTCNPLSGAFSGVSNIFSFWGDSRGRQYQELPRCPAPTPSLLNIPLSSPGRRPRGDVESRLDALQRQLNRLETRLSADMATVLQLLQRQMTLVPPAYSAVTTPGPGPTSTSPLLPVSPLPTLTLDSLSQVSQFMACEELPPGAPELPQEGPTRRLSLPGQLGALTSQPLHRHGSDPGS

With CCN(CC(=O)O)CC(=O)N1CCC[C@H]1c1cc(C(=O)Nc2ncc(F)s2)c(C)s1 as the compound, how does the Tmax [1] read?
Its Tmax is 0.25 h.

And the AUC [2]?
The AUC was 8910 ng·h/g.

What about the half-life [3] of the same compound?
Its half-life is 2 h.

What about the Activity (Mus musculus [4]) of the same compound?
The Activity was “Non-Toxic”.

What about the AUC [5] of the same compound?
The AUC was 10500 ng·h/g.

And the AUC [6]?
Its AUC is 32300 ng·h/g.

What about the Kp [7] of the same compound?
The Kp was 0.064.

And the AUC(0-inf) [8]?
The AUC(0-inf) was 8600 ng·h/mL.

What about the CC50 at 24 h [9] of the same compound?
Its CC50 at 24 h is greater than 100 µM.

What about the Activity (Mus musculus [10]) of the same compound?
The Activity was “Non-Toxic”.

And the bioavailability [11]?
Its bioavailability is 20%.

What about the “Ratio AUC” value [12] of the same compound?
The value was 20.6.

What about the Cmax [13] of the same compound?
The Cmax was 3020 ng/mL.

What about the AUC [14] of the same compound?
The AUC was 433 ng·h/g.

What about the CC50 at 24 h [15] of the same compound?
Its CC50 at 24 h is greater than 100 µM.

And the AUC [16]?
Its AUC is 148000 ng·h/g.

What about the half-life [17] of the same compound?
Its half-life is 0.47 h.

What about the IC50 [18] of the same compound?
The IC50 was greater than 300 µM.

What about the Kp [19] of the same compound?
The Kp was 1.7.

What about the Kp [20] of the same compound?
Its Kp is 0.12.

And the “Ratio AUC” value [21]?
The value was 22.5.

What about the Vd [22] of the same compound?
Its Vd is 0.31 L/kg.

And the “Ratio AUC” value [23]?
The value was 14.

And the clearance [24]?
The clearance was 3.88 mL/min/kg.

And the AUC(0-t) at 1.5 h [25]?
Its AUC(0-t) at 1.5 h is 6750 ng·h/mL.

What about the half-life [26] of the same compound?
The half-life was 1.6 h.

What about the Kp [27] of the same compound?
The Kp was 0.081.

And the AUC(0-inf) [28]?
The AUC(0-inf) was 8580 ng·h/mL.

And the AUC(0-t) at 1.5 h [29]?
Its AUC(0-t) at 1.5 h is 86900 ng·h/mL.

What about the Kp [30] of the same compound?
Its Kp is 1.3.

And the Kp [31]?
The Kp was 1.6.

What about the AUC [32] of the same compound?
The AUC was 1430 ng·h/g.

And the AUC(0-t) at 1.5 h [33]?
Its AUC(0-t) at 1.5 h is 17700 ng·h/mL.
